Source: publication PMC6648849 (ACS Omega, 2019)

Columns and labels:
HepG2 cells [1] = test: cellular uptake by CLSM in HepG2 cells; format: cell-based, human; conditions: 10 μM, 6 h, 37 °C, 5% CO2; CLSM fluorescence imaging
Method in brief: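 HepG2 cells seeded on glass-bottom dishes at 2.0 × 10^4 cells/well, grown ~24 h, then transduced with BacMam tubulin–GFP for 24 h at 37 °C, 5% CO2. Incubated with 10 μM test compound in medium, PBS-washed, and nuclei stained with 5 μg/mL Hoechst 33342 for 10 min. Confocal imaging: compound ex 550/em 574 nm, GFP ex 489/em 510 nm.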

MTs [2] = test: depolymerization/polymerization of MTs in living HepG2 cells; format: cell-based, human; conditions: 10 μM colchicine coincubated with 10 μM TP–TMR, 6 h, 37 °C
Method in brief: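 HepG2 cells expressing BacMam-delivered tubulin–GFP were coincubated with 10 μM test compound and 10 μM colchicine for 6 h at 37 °C under 5% CO2. Nuclei stained with Hoechst 33342 after a PBS wash. Compound and tubulin–GFP signals imaged by confocal microscopy to assess colocalization of compound fluorescence with microtubule fibres.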

HepG2 cells [3] = test: cell viability assay; format: cell-based, human; conditions: 0–20 μM, 37 °C, 5% CO2, WST (Cell Counting Kit-8), absorbance at 450 nm
Method in brief: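 HepG2 cells plated at 1.0 × 10^4 cells/well and grown 24 h at 37 °C, 5% CO2. Medium replaced with 0–20 μM test compound for 24 or 72 h. Then fresh medium plus Cell Counting Kit-8 (WST) reagent, 4 h incubation, and absorbance read at 450 nm. Viability (%) is relative to untreated control cells set as 100%.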

[4] = cited from earlier work
MTs [5] = conditions: cited from earlier work

Compound: 5(6)-carboxytetramethylrhodamine [TMR–COOH]
- cellular uptake into HepG2 cells (HepG2 cells [1]): not observed

Compound: COc1cc2c(c(OC)c1OC)-c1ccc(OC)c(=O)cc1[C@@H](NC(C)=O)CC2 [colchicine]
- effect on polymerization of MTs in HepG2 cells (MTs [2]): polymerization of MTs was inhibited
- cytotoxicity against HepG2 cells, 24 h (HepG2 cells [3]): clear cytotoxicity in a concentration-dependent manner

Compound: CC(=O)O[C@H]1C(=O)[C@@]2(C)[C@H]([C@H](OC(=O)c3ccccc3)[C@]3(O)C[C@H](OC(=O)[C@H](O)[C@@H](NC(=O)c4ccccc4)c4ccccc4)C(C)=C1C3(C)C)[C@]1(OC(C)=O)CO[C@@H]1C[C@@H]2O [taxol]
- cytotoxicity against HepG2 cells, 24 h (HepG2 cells [3]): clear cytotoxicity in a concentration-dependent manner

Compound: CGGGKKHVPGGGSVQIVYKPVDL [TP]
- water solubility [4]: high water solubility at millimolar concentrations
- effect of binding on polymerization/depolymerization of MTs in vitro (MTs [5]): does not inhibit
